Consider ten compounds from ChEMBL document CHEMBL1152650, “Synthesis and in vitro evaluation of pteridine analogues as monoamine oxidase B and nitric oxide synthase inhibitors” (Bioorg Med Chem, 2009).

Assay [1] addresses T1, Amine oxidase [flavin-containing] B (Mus musculus, UniProt Q8BW75).
T1 sequence (Q8BW75 whole entry): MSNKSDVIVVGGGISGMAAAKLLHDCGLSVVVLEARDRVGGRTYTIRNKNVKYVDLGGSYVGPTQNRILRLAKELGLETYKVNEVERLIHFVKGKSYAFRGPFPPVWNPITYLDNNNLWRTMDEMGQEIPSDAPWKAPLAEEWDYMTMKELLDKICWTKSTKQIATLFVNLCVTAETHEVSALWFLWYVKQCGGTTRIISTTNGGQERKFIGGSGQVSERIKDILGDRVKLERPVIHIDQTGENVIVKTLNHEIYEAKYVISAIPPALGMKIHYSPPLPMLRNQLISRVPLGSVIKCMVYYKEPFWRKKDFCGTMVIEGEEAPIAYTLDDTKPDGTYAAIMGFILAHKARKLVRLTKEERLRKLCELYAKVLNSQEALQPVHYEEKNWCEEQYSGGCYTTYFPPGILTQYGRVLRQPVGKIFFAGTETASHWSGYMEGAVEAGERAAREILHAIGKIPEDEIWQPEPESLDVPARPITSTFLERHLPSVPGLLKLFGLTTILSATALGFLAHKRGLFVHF
In words: Inhibition of mouse brain MAOB.

The nature of assay [2]: Inhibition of MAOB from baboon liver by spectrophotometry. Also noted: species or system Papio hamadryas. In short, it runs like this: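 Mitochondrial fraction of baboon liver (no MAO-A activity, so no clorgyline), 0.15 mg protein/mL in 100 mM sodium phosphate pH 7.4. Substrate MMTP 50 µM, 4% DMSO final. Incubated 37 °C for 10 min, then stopped with perchloric acid and centrifuged. MMDP+ read at 420 nm. At least eight concentrations over 3 orders of magnitude; IC50 from sigmoidal fit, mean ± SEM of duplicates.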

The species named for assay [3] is Papio hamadryas. In words: Inhibition of MAOB from baboon liver at 30 uM by spectrophotometry.
Assay [4] is described as follows: Inhibition of NOS in Sprague-Dawley rat brain homogenate assessed as conversion of oxy-hemoglobin to met-hemoglobin. Type of assay: tissue-based. In short, it runs like this: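 Brain of male Sprague-Dawley rat homogenised in HEPES/sucrose/EDTA/DTT with protease inhibitors and PMSF; the 12,000g supernatant is the enzyme source. Mix holds 500 µM HEPES, 250 µM CaCl2, homogenate from 2.36 mg tissue and 5% DMSO. Pre-incubated 3 min at 37 °C, then started with oxyHb 1.09 µM, NADPH 100 µM and L-arginine 100 µM. Scanned 390–430 nm every 10 s for 10 min; metHb taken as A401−A411. IC50 from rate versus log concentration.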

A further assay is filed under the species Rattus norvegicus. Kind of assay: Ratio of IC50 for aminoguanidine to IC50 for drug for NOS in Sprague-Dawley rat brain homogenate. Type of assay: tissue-based.
The nature of assay [5]: Inhibition of recombinant NOS from rat brain.
The species entered for assay [6] is Papio hamadryas. In words: Inhibition of MAOB from baboon liver at 100 uM by spectrophotometry.

For the compound `Cn1c(=O)c2c(nc(/C=C/c3cccc(Cl)c3)n2C)n(C)c1=O`, in assay [1], affinity was put at a Ki of 0.1 µM.

Take `Cn1c(=O)c2nc(-c3cccc(Cl)c3)cnc2n(C)c1=O`: in assay [2], the IC50 (usually the concentration at which inhibition is half-maximal) was determined as 4.89 µM and the affinity, expressed as Ki, was 2.82 µM.

On to `Cn1c(N)c(/N=C/c2ccccc2)c(=O)n(C)c1=O`, for which, in the assay listed under Papio hamadryas [3], the inhibition (commonly the drop in the measured response relative to a control, in per cent) amounted to 17.8%. The half-maximal inhibitory concentration (IC50) in assay [4] amounted to 467 µM. For the same compound, the Ratio IC50 in the assay listed under Rattus norvegicus was 23.

For `Nc1nc(N)c2c(n1)NCC(c1ccccc1)N2` (configuration not stated), the half-maximal inhibitory concentration (IC50) in assay [5] came to 6 µM.

On to `Cn1c(N)c(/N=C/C=C/c2ccccc2)c(=O)n(C)c1=O`, for which, in assay [2], it took 12.1 µM to reach half-maximal inhibition (IC50) and the inhibitory constant (Ki) – broadly, a measure of affinity in units of concentration, obtained from inhibition or displacement – turned out to be 6.96 µM.

In assay [2], `Cn1c(N)c(/N=C/C=C/c2cccc(Cl)c2)c(=O)n(C)c1=O` showed an IC50 of 0.602 µM and a Ki of 0.348 µM. Further, in assay [4], the IC50 was 577 µM.

For `C[C@H](O)[C@H](O)C1CNc2nc(N)nc(N)c2N1` (some centres not stated), the inhibition constant Ki in assay [5] was determined as 0.013 µM.

Regarding `Cn1c(N)c(/N=C/c2cccc(Cl)c2)c(=O)n(C)c1=O`, in assay [2], inhibition was half-maximal at 7.03 µM (IC50) and the affinity, expressed as Ki, was 4.06 µM. The IC50 in assay [4] worked out at 6970 µM.

In assay [2], `Cn1c(=O)c2nc(/C=C/c3cccc(Cl)c3)cnc2n(C)c1=O` came in with an IC50 of 0.314 µM and an inhibitory constant (Ki) of 0.181 µM. In addition, the IC50 in assay [4] came to 1060 µM.

`Cn1c(=O)c2nc(-c3ccccc3)cnc2n(C)c1=O` returned an inhibition in the assay filed under Papio hamadryas [6] of 12.2%. Also, the IC50 in assay [4] worked out at 443 µM. The Ratio IC50 in the assay listed under Rattus norvegicus stood at 23.
